Laboratory results reported in ChEMBL document CHEMBL1147105, “In vitro and in vivo activities of PD 0305970 and PD 0326448, new bacterial gyrase/topoisomerase inhibitors with potent antibacterial activities versus multidrug-resistant gram-positive and fastidious organism groups” (2007).

Tests used:
Neisseria meningitidis = experiment: Antibacterial activity against Neisseria meningitidis; type: functional
How it was run: (§1)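 MIC by broth microdilution in gonococcal broth, incubated at 35°C in 5% CO2. Reported as MIC range, MIC50 and MIC90.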

Acinetobacter sp. = experiment: Antibacterial activity against Acinetobacter sp.; type: functional
How it was run: (§2)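 Broth microdilution MIC following CLSI guidelines, in cation-adjusted Mueller-Hinton broth, incubated at 35°C. Recent clinical isolates and reference strains, with identity confirmed by automated and standard microbiological methods. Results reported as MIC range, MIC50 and MIC90.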

[1] = system: Staphylococcus saprophyticus; experiment: Antibacterial activity against Staphylococcus saprophyticus; type: functional; how it was run: as §2
Proteus vulgaris = experiment: Antibacterial activity against Proteus vulgaris; type: functional; how it was run: as §2
Enterococcus faecalis = experiment: Antibacterial activity against VanA-resistant Enterococcus faecalis; type: functional
How it was run: (§3)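 Broth microdilution MIC per CLSI guidelines, incubated at 35°C. Cation-adjusted Mueller-Hinton broth for nonfastidious organisms and staphylococci. Streptococci tested in the same broth with 3% lysed horse blood. Anaerobes tested in supplemented Brucella broth inside an anaerobe chamber (5% CO2, 5% H2, 90% N2), read after 48 h. Strains were mainly recent clinical isolates with confirmed identity.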

Moraxella catarrhalis [2] = experiment: Antibacterial activity against beta-lactamase positive Moraxella catarrhalis; type: functional
Streptococcus viridans = experiment: Antibacterial activity against Streptococcus viridans; type: functional
How it was run: (§4)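 Broth microdilution MIC following CLSI guidelines, in cation-adjusted Mueller-Hinton broth with 3% lysed horse blood. Plates incubated at 35°C. Clinical isolates and reference strains, with identity confirmed by standard microbiological methods.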

Shigella dysenteriae = experiment: Antibacterial activity against Shigella dysenteriae; type: functional
Burkholderia cepacia = experiment: Antibacterial activity against Burkholderia cepacia; type: functional; how it was run: as §2
[3] = system: Peptoniphilus asaccharolyticus; experiment: Antibacterial activity against Peptostreptococcus asaccharolyticus; type: functional
How it was run: (§5)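 Anaerobic broth microdilution MIC following CLSI guidelines, in supplemented Brucella broth. Run in an anaerobe chamber under 5% CO2, 5% H2 and 90% N2 at 35°C, and read after 48 h. Reported as MIC range, MIC50 and MIC90.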

Prevotella sp. = experiment: Antibacterial activity against Prevotella sp.; type: functional; how it was run: as §5
Cutibacterium acnes = experiment: Antibacterial activity against Propionibacterium acnes; type: functional
Hoylesella oralis = experiment: Antibacterial activity against Prevotella oralis; type: functional; how it was run: as §5
Streptococcus pneumoniae [4] = experiment: Antibacterial activity against penicillin-intermediate resistant Streptococcus pneumoniae; type: functional; how it was run: as §3
[5] = system: Parabacteroides distasonis; experiment: Antimicrobial activity against Bacteroides distasonis; type: functional
How it was run: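 Anaerobic broth microdilution MIC following CLSI guidelines, in supplemented Brucella broth. Incubated at 35°C in a chamber under 5% CO2, 5% H2 and 90% N2. Read after 48 h.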

Streptococcus pneumoniae [6] = experiment: Antibacterial activity against levofloxacin-resistant Streptococcus pneumoniae; type: functional; how it was run: as §3
Morganella morganii = experiment: Antibacterial activity against Morganella morganii; type: functional; how it was run: as §2
Neisseria gonorrhoeae = experiment: Antibacterial activity against Neisseria gonorrhoeae; type: functional; how it was run: as §1
Corynebacterium sp. = experiment: Antibacterial activity against Corynebacterium sp.; type: functional
How it was run: (§6)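 Broth microdilution MIC following CLSI guidelines, in cation-adjusted Mueller-Hinton broth containing 3% lysed horse blood, incubated at 35°C. Clinical isolates with identity confirmed. Reported as MIC range, MIC50 and MIC90.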

Streptococcus pneumoniae [7] = experiment: Antibacterial activity against penicillin-susceptible Streptococcus pneumoniae; type: functional; how it was run: as §3
Corynebacterium jeikeium = experiment: Antibacterial activity against Corynebacterium jeikeium; type: functional; how it was run: as §6
Streptococcus pyogenes = experiment: Antibacterial activity against Streptococcus pyogenes; type: functional; how it was run: as §4
Moraxella catarrhalis [8] = experiment: Antibacterial activity against beta-lactamase negative Moraxella catarrhalis; type: functional
Fusobacterium nucleatum = experiment: Antibacterial activity against Fusobacterium nucleatum; type: functional; how it was run: as §5
Clostridioides difficile = experiment: Antibacterial activity against Clostridium difficile; type: functional; how it was run: as §5
Klebsiella pneumoniae = experiment: Antibacterial activity against beta-lactamase positive Klebsiella pneumoniae; type: functional
How it was run: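 MIC by CLSI broth microdilution for nonfastidious organisms, in cation-adjusted Mueller-Hinton broth incubated at 35°C.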

Enterococcus faecium [9] = experiment: Antibacterial activity against VanB-resistant Enterococcus faecium; type: functional; how it was run: as §3
Shigella sonnei = experiment: Antibacterial activity against Shigella sonnei; type: functional; how it was run: as §2
Escherichia coli = experiment: Antibacterial activity against Escherichia coli; type: functional; how it was run: as §2
Haemophilus influenzae = experiment: Antibacterial activity against beta-lactamase positive Haemophilus influenzae; type: functional
How it was run: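 Broth microdilution MIC following CLSI guidelines, in Haemophilus test medium at 35°C.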

Bacteroides fragilis = experiment: Antibacterial activity against Bacteroides fragilis; type: functional; how it was run: as §5
Finegoldia magna = experiment: Antibacterial activity against Peptostreptococcus magnus; type: functional; how it was run: as §5
Bacteroides ovatus = experiment: Antibacterial activity against Bacteroides ovatus; type: functional; how it was run: as §5
Staphylococcus warneri = experiment: Antibacterial activity against Staphylococcus warneri; type: functional; how it was run: as §2
Legionella pneumophila = experiment: Antibacterial activity against Legionella pneumophila; type: functional
How it was run: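 Broth microdilution MIC per CLSI guidelines, run in buffered yeast extract α-ketoglutarate broth at 35°C and read after 48 h.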

Salmonella typhimurium = experiment: Antibacterial activity against Salmonella enterica serovar Typhimurium; type: functional, Salmonella enterica subsp. enterica serovar Typhimurium; how it was run: as §2
Pseudomonas aeruginosa = experiment: Antibacterial activity against Pseudomonas aeruginosa; type: functional; how it was run: as §2
[10] = system: Peptostreptococcus anaerobius; experiment: Antibacterial activity against Peptostreptococcus anaerobius; type: functional; how it was run: as §5
Anaerococcus prevotii = experiment: Antibacterial activity against Peptostreptococcus prevotii; type: functional; how it was run: as §5
[11] = system: Staphylococcus epidermidis; experiment: Antibacterial activity against oxacillin-resistant Staphylococcus epidermidis; type: functional; how it was run: as §3
Staphylococcus aureus = experiment: Antibacterial activity against oxacillin and levofloxacin-resistant Staphylococcus aureus; type: functional; how it was run: as §3
Enterococcus faecium [12] = experiment: Antibacterial activity against VanA-resistant Enterococcus faecium; type: functional; how it was run: as §3
Salmonella enteritidis = experiment: Antibacterial activity against Salmonella enterica serovar Enteritidis; type: functional, Salmonella enterica subsp. enterica serovar Enteritidis; how it was run: as §2
Streptococcus salivarius = experiment: Antibacterial activity against Streptococcus salivarius; type: functional; how it was run: as §4
Klebsiella oxytoca = experiment: Antibacterial activity against Klebsiella oxytoca; type: functional; how it was run: as §2

C[C@H]1COc2c(N3CCN(C)CC3)c(F)cc3c(=O)c(C(=O)O)cn1c23.C[C@H]1COc2c(N3CCN(C)CC3)c(F)cc3c(=O)c(C(=O)O)cn1c23.O [LEVOFLOXACIN]
0.06 µg/mL: MIC90 (Moraxella catarrhalis [2]) | MIC90 (Shigella dysenteriae) | MIC90 (Moraxella catarrhalis [8]) | MIC90 (Shigella sonnei) | MIC90 (Salmonella typhimurium) | MIC90 (Salmonella enteritidis) | MIC50 (Klebsiella oxytoca)
4 µg/mL: MIC50 (Burkholderia cepacia) | MIC (Enterococcus faecium [9]) | MIC50 (Bacteroides fragilis)
8 µg/mL: MIC50 [5] | MIC50 (Bacteroides ovatus) | MIC50 [11]
0.008 µg/mL: MIC50 (Neisseria meningitidis) | MIC90 (Neisseria meningitidis) | MIC50 (Neisseria gonorrhoeae) | MIC90 (Neisseria gonorrhoeae) | MIC50 (Haemophilus influenzae) | MIC50 (Legionella pneumophila)
2 µg/mL: MIC90 (Prevotella sp.) | MIC50 (Cutibacterium acnes) | MIC90 (Hoylesella oralis) | MIC90 (Streptococcus pyogenes) | MIC90 (Klebsiella oxytoca)
0.03 µg/mL: MIC (Proteus vulgaris) | MIC50 (Moraxella catarrhalis [2]) | MIC50 (Shigella dysenteriae) | MIC50 (Moraxella catarrhalis [8]) | MIC (Fusobacterium nucleatum) | MIC50 (Shigella sonnei) | MIC50 (Escherichia coli) | MIC50 (Salmonella typhimurium) | MIC50 (Salmonella enteritidis)
32 µg/mL: MIC90 [5] | MIC90 (Corynebacterium sp.) | MIC90 (Klebsiella pneumoniae) | MIC90 (Bacteroides fragilis) | MIC90 (Bacteroides ovatus) | MIC50 (Staphylococcus aureus)
16 µg/mL: MIC90 (Acinetobacter sp.) | MIC (Enterococcus faecalis) | MIC90 (Burkholderia cepacia) | MIC50 (Streptococcus pneumoniae [6]) | MIC90 (Streptococcus pneumoniae [6]) | MIC90 (Morganella morganii)
0.015 µg/mL: MIC90 (Haemophilus influenzae) | MIC90 (Legionella pneumophila)
0.25 µg/mL: MIC50 [1] | MIC50 (Corynebacterium jeikeium)
0.125 µg/mL: MIC50 (Acinetobacter sp.) | MIC [3] | MIC50 (Morganella morganii) | MIC (Finegoldia magna) | MIC (Staphylococcus warneri) | MIC [10] | MIC (Anaerococcus prevotii)
64 µg/mL: MIC90 (Cutibacterium acnes) | MIC90 (Pseudomonas aeruginosa) | MIC90 [11] | MIC90 (Staphylococcus aureus) | MIC50 (Enterococcus faecium [12]) | MIC90 (Enterococcus faecium [12])
1 µg/mL: MIC50 (Streptococcus viridans) | MIC90 (Streptococcus viridans) | MIC50 (Prevotella sp.) | MIC50 (Hoylesella oralis) | MIC50 (Streptococcus pneumoniae [4]) | MIC90 (Streptococcus pneumoniae [4]) | MIC90 (Streptococcus pneumoniae [7]) | MIC90 (Escherichia coli) | MIC50 (Pseudomonas aeruginosa) | MIC50 (Streptococcus salivarius) | MIC90 (Streptococcus salivarius)
0.5 µg/mL: MIC90 [1] | MIC50 (Corynebacterium sp.) | MIC50 (Streptococcus pneumoniae [7]) | MIC90 (Corynebacterium jeikeium) | MIC50 (Streptococcus pyogenes) | MIC50 (Clostridioides difficile) | MIC90 (Clostridioides difficile) | MIC50 (Klebsiella pneumoniae)
